Source: ChEMBL document CHEMBL2040727, “Substituted thiazoles VI. Synthesis and antitumor activity of new 2-acetamido- and 2 or 3-propanamido-thiazole analogs” (2012)

Columns and labels:
Type in all cases: functional
[1] = test system: K562; test: Growth inhibition of human K562 cells at 10 uM after 48 hrs by coulter counter analysis; conditions: K562, 48 h, read-out: GI
Method in brief: (§1)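 Single-dose NCI 60-line panel screen of test compounds. Cells grown in RPMI 1640 with 10% FBS. Compounds dissolved in DMSO, then diluted in phosphate buffer saline (final DMSO below 1%). Wells run in duplicate at 6 × 10⁴ cells/ml. Controls held PBS and DMSO at matching dilutions. Incubation 48 h at 37 °C under humidified 5% CO2. Cells diluted tenfold in saline and counted by Coulter counter. Percent growth inhibition taken from mean-graph of treated-cell growth.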

[2] = test system: RPMI-8226; test: Growth inhibition of human RPMI8226 cells at 10 uM after 48 hrs by coulter counter analysis; conditions: RPMI-8226, 48 h, read-out: GI; method in brief: as §1
[3] = test system: HOP-62; test: Growth inhibition of human HOP62 cells at 10 uM after 48 hrs by coulter counter analysis; conditions: HOP-62, 48 h, read-out: GI; method in brief: as §1
[4] = test system: NCI-H226; test: Growth inhibition of human NCI-H226 cells at 10 uM after 48 hrs by coulter counter analysis; conditions: NCI-H226, 48 h, read-out: GI; method in brief: as §1
[5] = test system: NCI-H23; test: Growth inhibition of human NCI-H23 cells at 10 uM after 48 hrs by coulter counter analysis; conditions: NCI-H23, 48 h, read-out: GI; method in brief: as §1
[6] = test system: NCI-H322M; test: Growth inhibition of human NCI-H322M cells at 10 uM after 48 hrs by coulter counter analysis; conditions: read-out: GI; method in brief: as §1
[7] = test system: HCC 2998; test: Growth inhibition of human HCC2998 cells at 10 uM after 48 hrs by coulter counter analysis; conditions: HCC 2998, 48 h, read-out: GI; method in brief: as §1
[8] = test system: HCT-15; test: Growth inhibition of human HCT15 cells at 10 uM after 48 hrs by coulter counter analysis; conditions: HCT-15, 48 h, read-out: GI; method in brief: as §1
[9] = test system: HT-29; test: Growth inhibition of human HT-29 cells at 10 uM after 48 hrs by coulter counter analysis; conditions: HT-29, 48 h, read-out: GI; method in brief: as §1
[10] = test system: SW-620; test: Growth inhibition of human SW620 cells at 10 uM after 48 hrs by coulter counter analysis; conditions: SW-620, 48 h, read-out: GI
Method in brief: (§2)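 Single-dose screen in the NCI 60 cell line panel. Cells grown in RPMI 1640 with 10% FBS. Compounds dissolved in DMSO and diluted in phosphate buffered saline, final DMSO under 1%. Duplicate wells seeded from culture at 6 × 10⁴ cells/ml. Incubated 48 h at 37 °C, humidified, 5% CO2. Cells diluted tenfold in saline and Coulter-counted. Percent growth inhibition computed against PBS/DMSO controls.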

[11] = test system: SF-268; test: Growth inhibition of human SF268 cells at 10 uM after 48 hrs by coulter counter analysis; conditions: SF-268, 48 h, read-out: GI; method in brief: as §1
[12] = test system: SF-539; test: Growth inhibition of human SF539 cells at 10 uM after 48 hrs by coulter counter analysis; conditions: SF-539, 48 h, read-out: GI; method in brief: as §1
[13] = test system: LOX IMVI; test: Growth inhibition of human LOXIMVI cells at 10 uM after 48 hrs by coulter counter analysis; conditions: read-out: GI; method in brief: as §1
[14] = test system: Malme-3M; test: Growth inhibition of human MALME-3M cells at 10 uM after 48 hrs by coulter counter analysis; conditions: read-out: GI; method in brief: as §1
[15] = test system: MDA-MB-435; test: Growth inhibition of human MDA-MB-435 cells at 10 uM after 48 hrs by coulter counter analysis; conditions: MDA-MB-435, 48 h, read-out: GI; method in brief: as §1
[16] = test system: SK-MEL-28; test: Growth inhibition of human SK-MEL-28 cells at 10 uM after 48 hrs by coulter counter analysis; conditions: SK-MEL-28, 48 h, read-out: GI; method in brief: as §1
[17] = test system: SK-MEL-5; test: Growth inhibition of human SK-MEL-5 cells at 10 uM after 48 hrs by coulter counter analysis; conditions: SK-MEL-5, 48 h, read-out: GI; method in brief: as §1
[18] = test system: UACC-62; test: Growth inhibition of human UACC62 cells at 10 uM after 48 hrs by coulter counter analysis; conditions: UACC-62, 48 h, read-out: GI; method in brief: as §2
[19] = test system: IGROV-1; test: Growth inhibition of human IGROV1 cells at 10 uM after 48 hrs by coulter counter analysis; conditions: IGROV-1, 48 h, read-out: GI; method in brief: as §1
[20] = test system: OVCAR-4; test: Growth inhibition of human OVCAR4 cells at 10 uM after 48 hrs by coulter counter analysis; conditions: OVCAR-4, 48 h, read-out: GI; method in brief: as §1
[21] = test system: OVCAR-5; test: Growth inhibition of human OVCAR5 cells at 10 uM after 48 hrs by coulter counter analysis; conditions: OVCAR-5, 48 h, read-out: GI; method in brief: as §1
[22] = test system: OVCAR-8; test: Growth inhibition of human OVCAR8 cells at 10 uM after 48 hrs by coulter counter analysis; conditions: OVCAR-8, 48 h, read-out: GI; method in brief: as §1
[23] = test system: 786-0; test: Growth inhibition of human 786-0 cells at 10 uM after 48 hrs by coulter counter analysis; conditions: 786-0, 48 h, read-out: GI; method in brief: as §1
[24] = test system: A498; test: Growth inhibition of human A498 cells at 10 uM after 48 hrs by coulter counter analysis; conditions: A498, 48 h, read-out: GI; method in brief: as §1
[25] = test system: CAKI-1; test: Growth inhibition of human Caki1 cells at 10 uM after 48 hrs by coulter counter analysis; conditions: CAKI-1, 48 h, read-out: GI; method in brief: as §1
[26] = test system: RXF 393; test: Growth inhibition of human RXF393 cells at 10 uM after 48 hrs by coulter counter analysis; conditions: RXF 393, 48 h, read-out: GI; method in brief: as §1
[27] = test system: SN12C; test: Growth inhibition of human SN12C cells at 10 uM after 48 hrs by coulter counter analysis; conditions: read-out: GI; method in brief: as §1
[28] = test system: UO-31; test: Growth inhibition of human UO31 cells at 10 uM after 48 hrs by coulter counter analysis; conditions: UO-31, 48 h, read-out: GI; method in brief: as §2
[29] = test system: PC-3; test: Growth inhibition of human PC3 cells at 10 uM after 48 hrs by coulter counter analysis; conditions: PC-3, 48 h, read-out: GI; method in brief: as §1
[30] = test system: MDA-MB-231; test: Growth inhibition of human MDA-MB-231 cells at 10 uM after 48 hrs by coulter counter analysis; conditions: MDA-MB-231, 48 h, read-out: GI; method in brief: as §1
[31] = Growth inhibition of human Hs 578T cells at 10 uM after 48 hrs by coulter counter analysis; conditions: read-out: GI; method in brief: as §1
[32] = test system: BT-549; test: Growth inhibition of human BT549 cells at 10 uM after 48 hrs by coulter counter analysis; conditions: BT-549, 48 h, read-out: GI; method in brief: as §1
[33] = test system: T47D; test: Growth inhibition of human T47D cells at 10 uM after 48 hrs by coulter counter analysis; conditions: read-out: GI; method in brief: as §2
[34] = test system: MDA-MB-468; test: Growth inhibition of human MDA-MB-468 cells at 10 uM after 48 hrs by coulter counter analysis; conditions: MDA-MB-468, 48 h, read-out: GI; method in brief: as §1
[35] = test system: CCRF-CEM; test: Growth inhibition of human CCRF-CEM cells at 10 uM after 48 hrs by coulter counter analysis; conditions: read-out: GI; method in brief: as §1

## CCOC(=O)c1sc(NC(=O)C(C)N(CC)CC)nc1C (stereo not given)
[1]
  inhibition of growth at 10 µM: < 10%
[2]
  inhibition of growth at 10 µM: < 10%
[3]
  inhibition of growth at 10 µM: < 10%
[4]
  inhibition of growth at 10 µM: < 10%
[5]
  inhibition of growth at 10 µM: < 10%
[6]
  inhibition of growth at 10 µM: < 10%
[7]
  inhibition of growth at 10 µM: < 10%
[8]
  inhibition of growth at 10 µM: < 10%
[9]
  inhibition of growth at 10 µM: < 10%
[10]
  inhibition of growth at 10 µM: < 10%
[11]
  inhibition of growth at 10 µM: < 10%
[12]
  inhibition of growth at 10 µM: < 10%
[13]
  inhibition of growth at 10 µM: < 10%
[14]
  inhibition of growth at 10 µM: < 10%
[15]
  inhibition of growth at 10 µM: < 10%
[16]
  inhibition of growth at 10 µM: < 10%
[17]
  inhibition of growth at 10 µM: < 10%
[18]
  inhibition of growth at 10 µM: < 10%
[19]
  inhibition of growth at 10 µM: < 10%
[20]
  inhibition of growth at 10 µM: < 10%
[21]
  inhibition of growth at 10 µM: < 10%
[22]
  inhibition of growth at 10 µM: < 10%
[23]
  inhibition of growth at 10 µM: < 10%
[24]
  inhibition of growth at 10 µM: < 10%
[25]
  inhibition of growth at 10 µM: 12%
[26]
  inhibition of growth at 10 µM: < 10%
[27]
  inhibition of growth at 10 µM: < 10%
[28]
  inhibition of growth at 10 µM: < 10%
[29]
  inhibition of growth at 10 µM: < 10%
[30]
  inhibition of growth at 10 µM: < 10%
[31]
  inhibition of growth at 10 µM: < 10%
[32]
  inhibition of growth at 10 µM: < 10%
[33]
  inhibition of growth at 10 µM: < 10%
[34]
  inhibition of growth at 10 µM: < 10%
[35]
  inhibition of growth at 10 µM: < 10%
